Experimental data from ChEMBL document CHEMBL4706565, “Anti-glioma effects of 2-aminothiophene-3-carboxamide derivatives, ANO1 channel blockers” (Eur J Med Chem, 2020).
Values belong to the compound of their own block, whether it stands above or below them. The source made the active and inactive calls. No cut-off for these calls is given here.

Key:
[1] = target: T1, Anoctamin-1 (Homo sapiens) (UniProt Q5XXA6); experiment: Inhibition of human ANO1 channel expressed in HEK293 cells at 10 uM incubated for 10 mins by FLIPR assay relative to control; assay type: cell-based
T1 sequence (whole entry): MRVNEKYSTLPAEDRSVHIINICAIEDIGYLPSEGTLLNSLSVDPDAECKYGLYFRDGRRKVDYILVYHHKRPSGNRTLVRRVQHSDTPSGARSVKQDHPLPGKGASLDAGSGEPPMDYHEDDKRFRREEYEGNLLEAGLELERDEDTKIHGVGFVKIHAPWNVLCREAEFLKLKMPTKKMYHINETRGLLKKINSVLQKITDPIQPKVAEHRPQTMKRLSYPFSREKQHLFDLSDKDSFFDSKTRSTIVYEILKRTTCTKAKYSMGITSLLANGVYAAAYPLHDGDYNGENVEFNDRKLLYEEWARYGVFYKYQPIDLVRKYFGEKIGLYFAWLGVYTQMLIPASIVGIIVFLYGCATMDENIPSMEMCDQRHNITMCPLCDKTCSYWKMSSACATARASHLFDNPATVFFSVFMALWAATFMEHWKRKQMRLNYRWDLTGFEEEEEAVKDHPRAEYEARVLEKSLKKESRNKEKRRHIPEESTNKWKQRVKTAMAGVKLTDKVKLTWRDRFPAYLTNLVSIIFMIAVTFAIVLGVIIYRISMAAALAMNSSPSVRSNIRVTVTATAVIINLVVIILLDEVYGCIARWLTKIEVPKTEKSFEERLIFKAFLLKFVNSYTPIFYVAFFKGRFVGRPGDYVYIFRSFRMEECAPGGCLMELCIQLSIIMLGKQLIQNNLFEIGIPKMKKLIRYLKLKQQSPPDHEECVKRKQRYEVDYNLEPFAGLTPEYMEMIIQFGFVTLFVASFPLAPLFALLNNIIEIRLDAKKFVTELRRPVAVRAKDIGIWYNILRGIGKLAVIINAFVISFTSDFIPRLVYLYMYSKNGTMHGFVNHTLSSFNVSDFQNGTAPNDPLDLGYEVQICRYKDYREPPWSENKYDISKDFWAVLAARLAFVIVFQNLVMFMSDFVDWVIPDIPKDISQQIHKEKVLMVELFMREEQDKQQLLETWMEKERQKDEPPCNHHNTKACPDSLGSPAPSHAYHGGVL
In short: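 HEK293 cells expressing human ANO1, 50,000 cells/well, plated overnight. Loaded with FLIPR Red membrane-potential dye in HEPES-buffered saline (pH 7.4) for 40-60 min at room temperature. Compound added for 10 min at room temperature, final DMSO 0.5%.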

[2] = target: T2, Anoctamin-1 (Mus musculus, UniProt Q8BHY3); experiment: Inhibition of GFP-fused mouse ANO1 channel expressed in HEK293A cells assessed as inhibition of ATP-induced channel current amplitude at membrane potential of +80 mV by patch clamp electrophysiology assay; assay type: cell-based, HEK293-A
T2 sequence (Q8BHY3 whole entry): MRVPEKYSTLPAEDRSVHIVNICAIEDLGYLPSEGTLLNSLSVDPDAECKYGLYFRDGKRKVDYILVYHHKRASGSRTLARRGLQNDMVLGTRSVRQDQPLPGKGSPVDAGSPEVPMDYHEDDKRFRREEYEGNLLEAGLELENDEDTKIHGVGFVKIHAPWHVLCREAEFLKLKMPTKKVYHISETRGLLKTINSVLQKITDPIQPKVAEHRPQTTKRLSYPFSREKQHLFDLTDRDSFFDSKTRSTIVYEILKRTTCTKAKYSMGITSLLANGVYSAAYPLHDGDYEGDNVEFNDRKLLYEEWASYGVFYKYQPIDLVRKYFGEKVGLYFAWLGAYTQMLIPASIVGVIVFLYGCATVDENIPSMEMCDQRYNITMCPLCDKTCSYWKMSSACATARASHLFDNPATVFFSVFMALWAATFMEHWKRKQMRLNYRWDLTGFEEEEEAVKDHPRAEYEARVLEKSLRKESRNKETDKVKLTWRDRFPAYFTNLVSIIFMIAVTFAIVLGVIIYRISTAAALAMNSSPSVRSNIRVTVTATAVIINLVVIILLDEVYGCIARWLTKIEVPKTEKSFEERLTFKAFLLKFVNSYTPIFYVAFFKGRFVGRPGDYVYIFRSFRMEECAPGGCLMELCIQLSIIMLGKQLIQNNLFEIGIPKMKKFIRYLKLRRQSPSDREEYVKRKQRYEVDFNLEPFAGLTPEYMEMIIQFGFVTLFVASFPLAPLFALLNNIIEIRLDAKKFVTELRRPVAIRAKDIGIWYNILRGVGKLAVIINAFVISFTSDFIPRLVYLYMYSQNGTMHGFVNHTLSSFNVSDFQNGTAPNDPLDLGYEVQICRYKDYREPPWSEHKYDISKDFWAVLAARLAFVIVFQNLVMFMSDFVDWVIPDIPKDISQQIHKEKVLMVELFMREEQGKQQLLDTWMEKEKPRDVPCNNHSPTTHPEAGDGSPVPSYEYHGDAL
In short: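 Whole-cell recording at room temperature in HEK293A cells transfected with GFP-mANO1, GFP-mANO2 or GFP-mTTYH1. 1 s ramps from +80 to -80 mV, holding potential -10 mV. For ANO1/ANO2: pipette CsCl 146 mM with Ca-EGTA-NMDG, pH 7.3; bath NaCl-based, pH 7.3. For TTYH1: Tris-aspartate pipette (pH 7.2) and Tris-HCl bath (pH 7.4), with […] and BaCl2 added to block K+ channels, and hypotonic (220 mOsm/kg) bath. Washout recordings assessed reversibility.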

[3] = Antiproliferative activity against mouse primary astrocytes assessed as reduction in cell viability at 100 uM measured after 72 hrs by Celltiter-Glo luminescent assay; assay type: cell-based, Astrocyte
In short: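 Primary astrocytes isolated from adult mouse brain by a previously reported method. 5.0×10^3 cells/well, compound as 1:4 serial DMSO dilutions, CellTiter-Glo viability at 72 h.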

[4] = tested on: U-251; experiment: Inhibition of anchorage-independent colony formation in human U251 cells at 10 uM incubated for 14 days by crystal violet staining based soft agar colony formation assay; assay type: functional, cell-based; details: time 14.0 day
In short: (§1)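 Soft agar assay: 2.0×10^3 U251 cells in complete medium with 0.3% agar over a 0.6% bottom agar layer. Treated with compounds at 1-100 μM for 14 days, 37 °C, 5% CO2. Colonies stained with crystal violet for 24 h, whole wells photographed and colonies counted against DMSO control; n = 3.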

[5] = tested on: U-251; experiment: Inhibition of anchorage-independent colony formation in human U251 cells at 100 uM incubated for 14 days by crystal violet staining based soft agar colony formation assay; assay type: functional; details: time 14.0 day; in short: as §1
[6] = tested on: U-251; experiment: Inhibition of cell migration in human U251 cells at 10 uM incubated for 18 hrs by wound healing assay; assay type: functional
In short: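 U251 monolayer, 2.0×10^5 cells/well, plated overnight, then scratched and washed with PBS. Wound area imaged before and after incubation; migration ratio taken from migrated area. One-way ANOVA.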

[7] = tested on: U-251; experiment: Inhibition of cell invasion in human U251 cells at 10 uM incubated for 48 hrs by Boyden chamber method; assay type: functional
In short: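 Boyden chamber invasion: U251 cells serum-starved 24 h, then 2.5×10^5 cells seeded in 8-μm ECMatrix-coated transwells. Treated with compound at 1 or 10 μM for 48 h at 37 °C. Invasion ratio from relative fluorescence.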

[8] = tested on: U-251; experiment: Antiproliferative activity against human U251 cells overexpressing ANO1 assessed as reduction in cell viability measured after 72 hrs by Celltiter-glo assay; assay type: functional
In short: (§2)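 5.0×10^3 cells/well seeded, overnight, then compounds added as 1:4 serial dilutions in DMSO; viability read after 72 h with CellTiter-Glo luminescence. GI50 from fitted dose-response curves; triplicate wells, SD from three independent experiments. DMEM for U251 and U138, MEM for U87MG, both with 10% FBS and pen/strep, 37 °C, 5% CO2.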

[9] = tested on: U-87 MG; experiment: Antiproliferative activity against human U87MG cells overexpressing ANO1 assessed as reduction in cell viability measured after 72 hrs by Celltiter-glo assay; assay type: functional, U-87MG ATCC; in short: as §2
[10] = tested on: U138-MG; experiment: Antiproliferative activity against human U138 cells overexpressing ANO1 assessed as reduction in cell viability measured after 72 hrs by Celltiter-glo assay; assay type: functional; in short: as §2
[11] = tested on: U-251; experiment: Inhibition of colony formation in human U251 cells at 10 uM incubated for 14 days by crystal violet dye based assay; assay type: functional; details: time 14.0 day
In short: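 Colonies stained 24 h with crystal violet in methanol/formaldehyde/PBS, washed, extracted with 10% acetic acid and read at A570 nm. Compared against DMSO control.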

inhibition [1]: 12.3%
SMILES: NC(=O)c1c(NC(=S)NC(=O)c2ccc3c(c2)OCCO3)sc2c1CCC2

inhibition [1]: < 10%
SMILES: CC(C)(C)C(=O)Nc1sccc1C(N)=O

inhibition [1]: 12.1%
SMILES: NC(=O)c1c(NC(=O)c2ccccc2)sc2c1CCCCC2

IC50 [2]: 0.03 µM
SMILES: COc1ccccc1/C=N/NC(=O)COc1ccc(Cl)cc1C

inhibition [1]: 16.3%
SMILES: NC(=O)c1c(NC(=S)NC(=O)c2ccc3c(c2)OCO3)sc2c1CCC2

inhibition [1]: 51.5%
SMILES: NC(=O)c1c(NC(=O)c2ccco2)sc2c1CCC2

The remaining lines, values behind:

SMILES: CC(C)(C)C(=O)Nc1sc2c(c1C(N)=O)CCC2
inhibition [1]: 12.5%

SMILES: COc1cc(OC)cc(C(=O)NC(=S)Nc2sc3c(c2C(N)=O)CCC3)c1
inhibition [1]: 46.1%

SMILES: NC(=O)c1c(NC(=S)NC(=O)c2cccc(C(F)(F)F)c2)sc2c1CCC2
inhibition [1]: 26.7%

SMILES: Cc1ccccc1NC(=O)c1c(NC(=O)C(F)(F)Br)sc2c1CCCCC2
IC50 [2]: 0.05 µM
inhibition at 72 h, 100 µM [3]: < 50%
inhibition [4]: inactive
inhibition [5]: inactive
inhibition at 10 µM [6]: 16.7%
inhibition at 10 µM [7]: 11.7%
GI50 [8]: 45.3 µM
GI50 [9]: 48 µM
GI50 [10]: 29.4 µM
inhibition [11]: inactive

SMILES: NC(=O)c1c(NC(=S)NC(=O)c2ccc(C(F)(F)F)cc2)sc2c1CCC2
inhibition [1]: < 10%

SMILES: CC(C)(C)C1CCc2c(sc(NC(=O)c3ccco3)c2C(N)=O)C1 (stereo unspecified)
inhibition [1]: < 10%

SMILES: COc1ccc(C(=O)NC(=S)Nc2sc3c(c2C(N)=O)CCC3)cc1OC
inhibition [1]: < 10%

SMILES: Cc1ncsc1C(=O)NC(=S)Nc1sc2c(c1C(N)=O)CCC2
inhibition [1]: < 10%

SMILES: NC(=O)c1ccsc1NC(=O)c1ccco1
inhibition [1]: 39.5%

SMILES: COc1cc(C(=O)NC(=S)Nc2sc3c(c2C(N)=O)CCC3)cc(OC)c1OC
inhibition [1]: < 10%

SMILES: CC(C)(C)C1CCc2c(sc(NC(=O)c3ccccc3)c2C(N)=O)C1 (stereo unspecified)
inhibition [1]: 22%
